Rows were chosen to be rich in hits. Some 2.9% of all compounds tested hit in one or more screens of this group.
E-selectin induc: induces E-selectin expression in human endothelial cells | AID 686992 | P16581 | activation, % at 7.58 µM | HUVEC E-selectin immunofluorescence imaging; normalized: neutral wells 0, TNF-alpha wells 100 | 260,000 tested, 0.37% active;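 active = mean E-selectin-positive cell signal at least 10% of the positive control, reached in at least 60% of replicates, without over 20% cell loss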
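System: HUVEC / Compound: single concentration / Signal: immunofluorescence imaging / Read-out: percent E-selectin-positive cells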
SIRT5 block: inhibitors of human sirtuin-5 desuccinylase; Q9NXA8; Purified SirT5, succinyl-peptide AMC, trypsin-coupled fluorescence; inhibition, % at 15 µM; 330,000 tested, 1.1% active; AID 652115; in the data active = inhibition above about 15%
Target sequence (Q9NXA8 whole entry, looked up): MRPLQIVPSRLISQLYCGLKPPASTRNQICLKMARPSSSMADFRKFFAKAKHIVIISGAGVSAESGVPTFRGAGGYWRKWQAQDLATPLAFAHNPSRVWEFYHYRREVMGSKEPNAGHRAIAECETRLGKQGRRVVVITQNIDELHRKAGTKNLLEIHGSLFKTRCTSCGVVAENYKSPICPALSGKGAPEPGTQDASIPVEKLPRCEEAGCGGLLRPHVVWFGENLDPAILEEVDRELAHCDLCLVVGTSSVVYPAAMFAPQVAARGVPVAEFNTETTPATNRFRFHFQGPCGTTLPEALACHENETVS
DENV2 CPE rescue: protects cells from dengue virus 2 cytopathic effect | DENV2-infected cells, cytopathic effect rescue, plate reader | CPE inhibition, % at 9.99 µM | 350,000 tested, 1.7% active | AID 651640; in the data active = CPE inhibition above about 20%, passing the limit was not always enough; tested in BHK-21 cells;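 also: 0% = median of neutral control wells and 100% = median of positive control wells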
An asterisk follows results filed as active; ! = not active in a repeat.

Screening O=C(NC1CCC1)[C@H]1[C@H](CO)[C@H]2Cn3c(ccc(-c4cncnc4)c3=O)[C@H]2N1C(=O)NC1CCCC1 returned E-selectin induc 1, SIRT5 block -18 and DENV2 CPE rescue 5.
Screening COCCNc1nc(Nc2ccccc2Cl)c2sccc2n1 returned E-selectin induc 0, SIRT5 block 0 and DENV2 CPE rescue 38*.
Screening Cc1ccc(C(=O)n2cnc3ccccc32)cc1C returned E-selectin induc 0, SIRT5 block 3 and DENV2 CPE rescue -8.
CCN1CCN(c2ccc(S(=O)(=O)N3CCCCC3)cc2NC(=O)c2cccc(C)c2)CC1 was read as E-selectin induc 4, SIRT5 block -4 and DENV2 CPE rescue 1.
For CCC(=O)N1CCN(c2cc(N3CCN(C)CC3)c(F)cc2[N+](=O)[O-])CC1 the results were E-selectin induc 2, SIRT5 block 10 and DENV2 CPE rescue 5.
O=C1c2ccccc2NC(c2ccc(Br)s2)N1O (configuration not stated) was read as SIRT5 block 4 and DENV2 CPE rescue 53*.
`C[C@H]1CCCCO[C@@H](CN(C)Cc2ccc(C(F)(F)F)cc2)[C@@H](C)CN([C@@H](C)CO)C(=O)c2cc(NC(=O)c3ccccc3)ccc2O1` gave E-selectin induc 0, SIRT5 block 0 and DENV2 CPE rescue 23*.
For C[C@H]1CN([C@@H](C)CO)C(=O)c2cc(NC(=O)Nc3ccc(C(F)(F)F)cc3)ccc2O[C@@H]1CN(C)C(=O)NC1CCCCC1 the results were E-selectin induc -12, SIRT5 block -3 and DENV2 CPE rescue -1.
For COCC(=O)N1C[C@H](C)[C@@H](OC)CN(C)C(=O)c2ccc(NC(=O)C3CCC3)cc2OC[C@H]1C the results were E-selectin induc 0, SIRT5 block 5 and DENV2 CPE rescue 5.
C/C=C/c1ccc2c(c1)O[C@H](CN(C)C(=O)NC1CCCC1)[C@H](C)CN([C@H](C)CO)S2(=O)=O was read as E-selectin induc 0, SIRT5 block 16*! and DENV2 CPE rescue -8.
`Nc1cc(=O)nc(SCC(=O)Nc2cccc3ccccc23)n1CCc1ccccc1` gave E-selectin induc 1.
COC(=O)c1c(NC(=O)C(Cl)Cl)sc2c1C(C(=O)OC)CC2 (configuration not stated) was read as E-selectin induc 0, SIRT5 block 0 and DENV2 CPE rescue 122*.
For C[C@H](CO)N1C[C@H](C)[C@@H](CN(C)Cc2ccc(Cl)c(Cl)c2)OCCCC[C@H](C)Oc2ccc(NS(=O)(=O)c3ccccc3)cc2C1=O the results were E-selectin induc 0, SIRT5 block 14 and DENV2 CPE rescue 1.
Screening CCOc1cc(N2CCOCC2)c(OCC)cc1NC(=O)[C@H](C)NC(=O)c1ccco1 returned SIRT5 block 0 and DENV2 CPE rescue 37*.
Screening C[C@H](CO)N1C[C@H](C)[C@H](CN(C)Cc2cncnc2)Oc2ncc(C#CC(C)(C)O)cc2C1=O returned E-selectin induc 0, SIRT5 block -2 and DENV2 CPE rescue 4.
Screening CCCCC[C@H](C)N1C[C@H](COCc2ccccc2)Oc2cc(N3CCC[C@@H]3CO)ccc2S1(=O)=O returned E-selectin induc 0, SIRT5 block 0 and DENV2 CPE rescue 5.
Screening Nc1nc(NC2CCCCC2)nc(NCCO)c1[N+](=O)[O-] returned E-selectin induc 0, SIRT5 block -3 and DENV2 CPE rescue -2.
Screening COC(=O)C1=C(C)N(Cc2ccccc2C(F)(F)F)C(=NCc2ccc3c(c2)OCO3)NC1c1ccc(C(F)(F)F)cc1 (configuration not stated) returned E-selectin induc 0, SIRT5 block 0 and DENV2 CPE rescue -6.
For CCC(C)NC(=O)CSc1nc2c(sc(=S)n2-c2cc(Cl)ccc2OC)c(=O)[nH]1 (configuration not stated) the results were E-selectin induc 0, SIRT5 block 2 and DENV2 CPE rescue 12.
Screening COc1cc2sc(-c3ccccc3OC)c(-c3ccc(O)cc3)c2cc1OC returned E-selectin induc 1, SIRT5 block -1 and DENV2 CPE rescue -6.
Screening C=C(C)CCC(C)N1CCC(n2nccc2NC(=O)CCOc2ccccc2)CC1 (configuration not stated) returned E-selectin induc 44*, SIRT5 block -2 and DENV2 CPE rescue 0.
CCCCCCCCN1C(=O)[C@H](CC(=O)NCc2ccccc2)C[C@@]2(C(=O)OC)CC(C)(C)CC=C12 was read as E-selectin induc 0, SIRT5 block 0 and DENV2 CPE rescue -3.
Screening C[C@H](CO)N1C[C@H](C)[C@H](CN(C)S(=O)(=O)c2cn(C)cn2)Oc2c(NC(=O)Nc3ccccc3)cccc2C1=O returned E-selectin induc 0, SIRT5 block 3 and DENV2 CPE rescue 0.
Screening CCNC1CCS(=O)(=O)C1 (configuration not stated) returned E-selectin induc 1, SIRT5 block -1 and DENV2 CPE rescue -3.
`C#CCNC(=O)C1=C[C@@H](c2ccc(Br)cc2)C[C@@H](OCc2ccc(CO)cc2)O1` gave E-selectin induc 0, SIRT5 block -2 and DENV2 CPE rescue 7.
CCN(Cc1cnn(C)c1)C(=O)C1CCC(=O)N(CCc2ccc(OC)cc2)C1 (configuration not stated) was read as SIRT5 block 9 and DENV2 CPE rescue -3.
Cc1cc(C(=O)Nc2cccc(S(=O)(=O)N3CCOCC3)c2)c2ccccc2n1 was read as SIRT5 block 0 and DENV2 CPE rescue -8.
`CCOc1cccc(-c2c(C(=O)N/N=C/c3ccc(Br)cc3)nnn2-c2nonc2N)c1` gave SIRT5 block -7 and DENV2 CPE rescue 47*.
For COc1ccc(CNC(=O)CCNC(=O)c2ccc(C(C)(C)C)cc2)cc1OC the results were E-selectin induc 0, SIRT5 block 1 and DENV2 CPE rescue 5.
C[C@@H]1CN([C@@H](C)CO)C(=O)c2cc(NC(=O)Cc3ccccc3)ccc2O[C@@H](C)CCCCO[C@H]1CN(C)C(=O)c1ccncc1 was read as SIRT5 block 5 and DENV2 CPE rescue -10.
For Cc1ccc(S(=O)(=O)N(C)C[C@@H]2OCCCC[C@H](C)Oc3ccc(NC(=O)Nc4ccc(C(F)(F)F)cc4)cc3C(=O)N([C@@H](C)CO)C[C@H]2C)cc1 the results were SIRT5 block 2 and DENV2 CPE rescue 23*.
`COCCNC(=O)/C(C#N)=C/c1ccc(O)c([N+](=O)[O-])c1` gave SIRT5 block 0.
For C[C@H]1CN([C@@H](C)CO)C(=O)Cc2cc(NC(=O)Nc3ccccc3)ccc2O[C@H]1CN(C)CC1CC1 the results were E-selectin induc 0, SIRT5 block 3 and DENV2 CPE rescue -2.
COc1cccc(NC(=O)N2CC(=O)N3[C@H](CO)[C@@H](c4ccc(C#CC5CCCC5)cc4)[C@@H]3C2)c1 was read as E-selectin induc -1, SIRT5 block 9 and DENV2 CPE rescue -7.
Screening O=C(CCCN1C(=O)/C(=C\c2ccco2)SC1=S)Nc1ccc2ccccc2c1 returned E-selectin induc -1, SIRT5 block 14 and DENV2 CPE rescue 4.
Screening Cc1cccc(S(=O)(=O)N2C[C@H]3[C@@H](c4ccccc42)[C@@H](CO)N3C(=O)c2ccccc2)c1 returned E-selectin induc 0, SIRT5 block 1 and DENV2 CPE rescue 57*.
`COc1ccc2ccccc2c1/C=N/NC(=S)NCCN1CCOCC1` gave E-selectin induc 0, SIRT5 block 8 and DENV2 CPE rescue 0.
Cn1c(SCC(=O)NCC2CCCO2)nnc1-c1ccc(Cl)cc1 (configuration not stated) was read as E-selectin induc -2, SIRT5 block 19* and DENV2 CPE rescue inconclusive.
`COc1ccc(/C=N/N2CCN(c3ccc(Cl)cc3)CC2)cc1O` gave SIRT5 block -5 and DENV2 CPE rescue 32*.
Screening CCNC(=O)C[C@H]1CC[C@@H]2[C@@H](COc3ccc(NC(=O)c4ccc(F)c(F)c4)cc3C(=O)N2C)O1 returned E-selectin induc 0, SIRT5 block -3 and DENV2 CPE rescue -8.
